Reference: ChEMBL document CHEMBL1140866, “New pyrazoline bearing 4(3H)-quinazolinone inhibitors of monoamine oxidase: synthesis, biological evaluation, and structural determinants of MAO-A and MAO-B selectivity” (Bioorg Med Chem, 2009)

What follows are compounds tested on Mus musculus (assay: Anxiolytic activity in albino mouse assessed as time spent on closed arm at 100 mg/kg, ip by plus-maze test). Conditions: route intraperitoneal.
Assay type: functional
Design: unit not given here
Summary of the method: (§1)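 Mice given compounds i.p. at 100 mg/kg in DMSO/water (1:4), about 0.1 mL, 1 h before testing; controls got 0.1 mL vehicle; n = 7–8. Housed eight per cage, 20 ± 2 °C, 12 h light/dark. Each animal did the plus-maze first, then forced swim.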
With `Cn1c(N2N=C(c3ccc(Cl)cc3)CC2c2ccco2)nc2ccccc2c1=O` (centres undefined) the Activity was 204. `Cc1ccc(C(/C=C/c2cccs2)=N\Nc2nc3ccccc3c(=O)n2C)cc1` was tested, and the Activity was 204.71. `Cn1c(N/N=C(/C=C/c2cccs2)c2ccc(Cl)cc2)nc2ccccc2c1=O` showed an Activity of 162.17. `COc1ccc(C(/C=C/c2cccs2)=N\Nc2nc3ccccc3c(=O)n2C)cc1` showed an Activity of 206.29. With `Cc1ccc(C(/C=C/c2ccco2)=N\Nc2nc3ccccc3c(=O)n2C)cc1` the Activity was 238.67. Work on `Cn1c(N/N=C(/C=C/c2ccccc2)c2ccccc2)nc2ccccc2c1=O` yielded an Activity of 191.

These compounds were tested on Mus musculus (assay: Anxiolytic activity in albino mouse assessed as total number of entries into arms at 100 mg/kg, ip by plus-maze test). Conditions: route intraperitoneal.
Assay type: functional
Summary of the method: as §1
In the case of `Cn1c(N2N=C(c3ccc(Cl)cc3)CC2c2ccco2)nc2ccccc2c1=O` (centres undefined), the arm entries is reported as 4.86 entries. For `Cc1ccc(C(/C=C/c2cccs2)=N\Nc2nc3ccccc3c(=O)n2C)cc1`, the arm entries was 5.57 entries. `Cn1c(N/N=C(/C=C/c2cccs2)c2ccc(Cl)cc2)nc2ccccc2c1=O` gave an arm entries of 8.5 entries. For `COc1ccc(C(/C=C/c2cccs2)=N\Nc2nc3ccccc3c(=O)n2C)cc1`, the arm entries was 8 entries. `Cc1ccc(C(/C=C/c2ccco2)=N\Nc2nc3ccccc3c(=O)n2C)cc1` was tested, and the arm entries was 5.14 entries. With `Cn1c(N/N=C(/C=C/c2ccccc2)c2ccccc2)nc2ccccc2c1=O` the arm entries was 5.37 entries.

Each compound was assayed on Mus musculus (assay: Antidepressant activity in albino mouse assessed as immobility time at 100 mg/kg, ip by forced swim test). Conditions: route intraperitoneal.
Assay type: functional
Summary of the method: as §1
`Cn1c(N2N=C(c3ccc(Cl)cc3)CC2c2ccco2)nc2ccccc2c1=O` (centres undefined) was tested, and the Activity was 74%. `Cc1ccc(C(/C=C/c2cccs2)=N\Nc2nc3ccccc3c(=O)n2C)cc1` was tested, and the Activity was 65.57%. With `Cn1c(N/N=C(/C=C/c2cccs2)c2ccc(Cl)cc2)nc2ccccc2c1=O` the Activity was 50.39%. For `COc1ccc(C(/C=C/c2cccs2)=N\Nc2nc3ccccc3c(=O)n2C)cc1`, the Activity was 49.29%. For `Cc1ccc(C(/C=C/c2ccco2)=N\Nc2nc3ccccc3c(=O)n2C)cc1`, the Activity was 82.43%. `Cn1c(N/N=C(/C=C/c2ccccc2)c2ccccc2)nc2ccccc2c1=O` was tested, and the Activity was 55.43%.

These compounds were tested against T1, Amine oxidase [flavin-containing] A (Rattus norvegicus, UniProt P21396) (assay: Inhibition of MAO-A in rat liver homogenate after 60 mins by Lineweaver-Burke plot). Conditions: not given.
T1 sequence (P21396 whole entry): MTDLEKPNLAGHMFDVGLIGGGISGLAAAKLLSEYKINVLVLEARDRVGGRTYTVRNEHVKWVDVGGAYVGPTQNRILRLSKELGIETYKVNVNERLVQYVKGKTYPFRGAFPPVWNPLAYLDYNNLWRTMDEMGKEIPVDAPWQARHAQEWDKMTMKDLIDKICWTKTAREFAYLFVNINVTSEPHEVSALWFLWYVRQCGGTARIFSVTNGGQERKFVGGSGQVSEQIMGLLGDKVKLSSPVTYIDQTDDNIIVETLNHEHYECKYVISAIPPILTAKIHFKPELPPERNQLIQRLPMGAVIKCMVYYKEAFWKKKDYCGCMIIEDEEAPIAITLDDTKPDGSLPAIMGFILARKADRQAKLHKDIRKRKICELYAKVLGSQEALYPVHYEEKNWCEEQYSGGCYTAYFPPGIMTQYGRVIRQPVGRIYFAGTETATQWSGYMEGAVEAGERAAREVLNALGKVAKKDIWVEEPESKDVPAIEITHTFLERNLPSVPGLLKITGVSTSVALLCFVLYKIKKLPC
Assay type: tissue-based
`Cn1c(N2N=C(c3ccc(Cl)cc3)CC2c2ccco2)nc2ccccc2c1=O` (centres undefined) showed a Ki of 28.7 µM. `Cc1ccc(C(/C=C/c2cccs2)=N\Nc2nc3ccccc3c(=O)n2C)cc1` showed a Ki of 190 µM. Work on `Cn1c(N/N=C(/C=C/c2cccs2)c2ccc(Cl)cc2)nc2ccccc2c1=O` yielded a Ki of 28.2 µM. With `COc1ccc(C(/C=C/c2cccs2)=N\Nc2nc3ccccc3c(=O)n2C)cc1` the Ki was 185 µM. `Cc1ccc(C(/C=C/c2ccco2)=N\Nc2nc3ccccc3c(=O)n2C)cc1` showed a Ki of 181 µM. Work on `Cn1c(N/N=C(/C=C/c2ccccc2)c2ccccc2)nc2ccccc2c1=O` yielded a Ki of 34.2 µM.

Same assay, conditions: rat, 1 h; TDE = time-dependent effect
In the case of `Cn1c(N2N=C(c3ccc(Cl)cc3)CC2c2ccco2)nc2ccccc2c1=O` (centres undefined), the Activity is reported as “tde”. For `Cc1ccc(C(/C=C/c2cccs2)=N\Nc2nc3ccccc3c(=O)n2C)cc1`, the Activity was “tde”. With `Cn1c(N/N=C(/C=C/c2cccs2)c2ccc(Cl)cc2)nc2ccccc2c1=O` the Activity was “tde”. With `COc1ccc(C(/C=C/c2cccs2)=N\Nc2nc3ccccc3c(=O)n2C)cc1` the Activity was “tde”. With `Cc1ccc(C(/C=C/c2ccco2)=N\Nc2nc3ccccc3c(=O)n2C)cc1` the Activity was “tde”. `Cn1c(N/N=C(/C=C/c2ccccc2)c2ccccc2)nc2ccccc2c1=O` was tested, and the Activity was “tde”.

Each compound was assayed against T2, Amine oxidase [flavin-containing] B (Rattus norvegicus, UniProt P19643) (assay: Inhibition of MAO-B in rat liver homogenate after 60 mins by residual activity plot). Conditions: not given.
T2 sequence (P19643 whole entry): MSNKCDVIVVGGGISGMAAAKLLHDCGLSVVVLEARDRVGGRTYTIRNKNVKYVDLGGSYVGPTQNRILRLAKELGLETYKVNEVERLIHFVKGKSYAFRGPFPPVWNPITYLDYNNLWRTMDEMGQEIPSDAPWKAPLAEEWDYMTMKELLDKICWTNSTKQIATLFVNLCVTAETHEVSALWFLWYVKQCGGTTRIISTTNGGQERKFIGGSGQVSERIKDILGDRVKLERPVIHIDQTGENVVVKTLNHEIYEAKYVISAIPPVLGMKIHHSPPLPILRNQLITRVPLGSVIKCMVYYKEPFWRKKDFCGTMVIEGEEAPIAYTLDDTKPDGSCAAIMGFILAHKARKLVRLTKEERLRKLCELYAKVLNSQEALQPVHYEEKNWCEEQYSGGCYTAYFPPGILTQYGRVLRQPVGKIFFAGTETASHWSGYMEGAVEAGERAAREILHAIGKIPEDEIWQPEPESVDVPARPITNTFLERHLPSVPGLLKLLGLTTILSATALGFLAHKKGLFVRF
Assay type: tissue-based
`Cn1c(N2N=C(c3ccc(Cl)cc3)CC2c2ccco2)nc2ccccc2c1=O` (centres undefined) was tested, and the IC50 was 7.22 µM. With `Cc1ccc(C(/C=C/c2cccs2)=N\Nc2nc3ccccc3c(=O)n2C)cc1` the IC50 was 419 µM. `Cn1c(N/N=C(/C=C/c2cccs2)c2ccc(Cl)cc2)nc2ccccc2c1=O` gave an IC50 of 416 µM. Compound `COc1ccc(C(/C=C/c2cccs2)=N\Nc2nc3ccccc3c(=O)n2C)cc1` has an IC50 of 299 µM. Compound `Cc1ccc(C(/C=C/c2ccco2)=N\Nc2nc3ccccc3c(=O)n2C)cc1` has an IC50 of 320 µM. `Cn1c(N/N=C(/C=C/c2ccccc2)c2ccccc2)nc2ccccc2c1=O` showed an IC50 of 415 µM.

Each compound was assayed against T1, Amine oxidase [flavin-containing] A (assay: Inhibition of MAO-A in rat liver homogenate after 60 mins by residual activity plot). Conditions: not given.
Assay type: tissue-based
Work on `Cn1c(N2N=C(c3ccc(Cl)cc3)CC2c2ccco2)nc2ccccc2c1=O` (centres undefined) yielded an IC50 of 450 µM. With `Cc1ccc(C(/C=C/c2cccs2)=N\Nc2nc3ccccc3c(=O)n2C)cc1` the IC50 was 33.2 µM. For `Cn1c(N/N=C(/C=C/c2cccs2)c2ccc(Cl)cc2)nc2ccccc2c1=O`, the IC50 was 28 µM. For `COc1ccc(C(/C=C/c2cccs2)=N\Nc2nc3ccccc3c(=O)n2C)cc1`, the IC50 was 27.2 µM. Compound `Cc1ccc(C(/C=C/c2ccco2)=N\Nc2nc3ccccc3c(=O)n2C)cc1` has an IC50 of 90.8 µM. With `Cn1c(N/N=C(/C=C/c2ccccc2)c2ccccc2)nc2ccccc2c1=O` the IC50 was 35.1 µM.

Each compound was assayed against T2, Amine oxidase [flavin-containing] B (assay: Inhibition of MAO-B in rat liver homogenate after 60 mins by Lineweaver-Burke plot). Conditions: not given.
Assay type: tissue-based
Compound `Cn1c(N2N=C(c3ccc(Cl)cc3)CC2c2ccco2)nc2ccccc2c1=O` (centres undefined) has a Ki of 9.25 µM. `Cc1ccc(C(/C=C/c2cccs2)=N\Nc2nc3ccccc3c(=O)n2C)cc1` showed a Ki of 188 µM. `Cn1c(N/N=C(/C=C/c2cccs2)c2ccc(Cl)cc2)nc2ccccc2c1=O` showed a Ki of 69.1 µM. In the case of `COc1ccc(C(/C=C/c2cccs2)=N\Nc2nc3ccccc3c(=O)n2C)cc1`, the Ki is reported as 184 µM. Compound `Cc1ccc(C(/C=C/c2ccco2)=N\Nc2nc3ccccc3c(=O)n2C)cc1` has a Ki of 179 µM. `Cn1c(N/N=C(/C=C/c2ccccc2)c2ccccc2)nc2ccccc2c1=O` gave a Ki of 70.5 µM.

Same assay, conditions: rat, 1 h; TDE = time-dependent effect
For `Cn1c(N2N=C(c3ccc(Cl)cc3)CC2c2ccco2)nc2ccccc2c1=O` (centres undefined), the Activity was “tde”. With `Cc1ccc(C(/C=C/c2cccs2)=N\Nc2nc3ccccc3c(=O)n2C)cc1` the Activity was “tde”. With `Cn1c(N/N=C(/C=C/c2cccs2)c2ccc(Cl)cc2)nc2ccccc2c1=O` the Activity was “tde”. In the case of `COc1ccc(C(/C=C/c2cccs2)=N\Nc2nc3ccccc3c(=O)n2C)cc1`, the Activity is reported as “tde”. With `Cc1ccc(C(/C=C/c2ccco2)=N\Nc2nc3ccccc3c(=O)n2C)cc1` the Activity was “tde”. With `Cn1c(N/N=C(/C=C/c2ccccc2)c2ccccc2)nc2ccccc2c1=O` the Activity was “tde”.
